# Shown are actives, neighbours in structure and some others; about 3.5% of the full set was active somewhere.
# RGS4 act: RGS4 potentiators or activators, primary screen, cell-based, HEK293 M3R inducible RGS4, calcium flux. carbachol calcium flux Fluo4; stronger effect = lower value. AID 463111, 2010. B-score at 10 µM. actives 0.92% (n = 310,000);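 active = B-score of the integrated calcium signal more than 4 SD below the library mean, with starting fluorescence not abnormally high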;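 note: negative B-score means reduced calcium response which marks RGS4 activation or potentiation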
#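 Also added: carbachol at ECmax as muscarinic agonist stimulus; Assay system: HEK293 cells with stable M3R and inducible RGS4; Timing: overnight RGS4 induction, 30 min dye load 37 °C, 20 min compound RT; Measured by: Fluo4-AM (2 µM) calcium-flux fluorescence, kinetic read.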
# RGS4 block: RGS4 inhibitors, primary screen, cell-based, HEK293 M3R inducible RGS4, calcium flux; Fluo-4 calcium flux; stronger effect = higher value; triggered by carbachol at its EC20; B-score at 10 µM; actives 0.45% (n = 310,000);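 active = B-score, a plate-corrected calcium signal, over three deviations above library mean, with baseline fluorescence within five deviations of library mean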;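 note: RGS4 expression induced by doxycycline in cells with stable M3 receptor; B-score is computed from the integrated fluorescence ratio over baseline after carbachol; higher B-score means a larger calcium signal and so more RGS4 inhibition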
# Target sequence (P49798 whole entry, looked up): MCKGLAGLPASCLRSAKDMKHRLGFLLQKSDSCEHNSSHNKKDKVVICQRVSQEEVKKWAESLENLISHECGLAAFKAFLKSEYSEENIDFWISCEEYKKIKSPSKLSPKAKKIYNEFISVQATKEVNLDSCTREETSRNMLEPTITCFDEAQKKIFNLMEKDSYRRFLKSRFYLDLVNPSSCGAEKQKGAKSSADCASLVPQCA
# MrgX1 antag: antagonists of human MrgX1 receptor, primary screen, HEK293 cells, Fluo-4 calcium flux; Mas-related G-protein coupled receptor member X1 (Homo sapiens), Q96LB2; BAM8-22 antagonism; stronger effect = lower value; B-score at 10 µM; actives 1.3% (n = 310,000);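 active = calcium-response B-score plate-corrected more than 3 library SD below zero, starting fluorescence within 5 deviations, no agonist response on first addition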;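 note: peak minus trough fluorescence over baseline after final BAM8-22 challenge near maximal dose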
# Target sequence (Q96LB2 whole entry, looked up): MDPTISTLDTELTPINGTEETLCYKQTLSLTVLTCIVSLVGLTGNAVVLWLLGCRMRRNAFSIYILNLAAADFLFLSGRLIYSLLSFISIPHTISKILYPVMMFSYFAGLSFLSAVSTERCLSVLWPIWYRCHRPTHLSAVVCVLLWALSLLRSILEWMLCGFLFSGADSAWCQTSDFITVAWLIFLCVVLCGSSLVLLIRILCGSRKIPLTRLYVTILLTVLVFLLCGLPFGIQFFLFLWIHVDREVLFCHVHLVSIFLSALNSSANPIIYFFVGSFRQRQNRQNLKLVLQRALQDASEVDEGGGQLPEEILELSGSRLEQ
# MrgX1 allo act: positive allosteric modulators of MrgX1, primary screen, HEK293 cells, Fluo-4 calcium flux | Mas-related G-protein coupled receptor member X1 (Homo sapiens), Q96LB2 | FDSS; stronger effect = higher value | B-score at 10 µM | actives 0.63% (n = 310,000) | AID 588675, 2011;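 active = plate-corrected calcium response at least 3 library SD above typical, normal starting fluorescence, not activating the receptor alone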;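 note: compound read alongside a low EC10 to EC30 dose of BAM8-22 agonist; peak minus trough fluorescence over baseline measured at the second addition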
# MrgX1 agonist: agonists of human MrgX1 receptor, primary screen, HEK293 cells, Fluo-4 calcium flux | Fluo-4 calcium fluorescence, agonist mode; stronger effect = higher value | actives 0.44% (n = 310,000) | Mas-related G-protein coupled receptor member X1 (Homo sapiens), Q96LB2 | AID 588627, 2011 | B-score at 10 µM;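 active = calcium response B-score plate-corrected fluorescence ratio at least 3 library SD, with starting fluorescence B-score inside 5 SD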
#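 System: HEK293 cells stably expressing human MrgX1 receptor; Dosing: test compound in the initial addition of three; Schedule: overnight plating, then 30 min 37 °C plus 30 min room-temperature dye loading; Detection: kinetic calcium dye fluorescence, Fluo-4 NW; Controls: per-plate positive and negative controls for Z′ factor.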
# The depositor's hits bear a star; i = inactive; nt = not tested or not shown.
SMILES,RGS4 act,RGS4 block,MrgX1 antag,MrgX1 allo act,MrgX1 agonist
Cc1ccc(NC(=O)CC(O)(C(F)(F)F)C(F)(F)F)cc1,i,i,i,i,47.8*
CCN(CC)CCN1C(=O)C(O)=C(C(=O)c2cc3cccc(OC)c3o2)C1c1ccc(F)cc1 (stereo unspecified),i,i,i,i,i
CCN=C1SC(C(=O)Nc2ccc(Cl)c(Cl)c2)CC(=O)N1CC (stereo unspecified),i,i,i,i,i
Cc1ccccc1/C=C/c1nc2ccccc2c(=O)n1Cc1ccccc1,-7.4*,i,i,i,i
COc1ccc(N/N=C(/C(C)=O)N2CCCc3ccccc32)cc1,-7.99*,i,i,i,i
CCc1cc(=O)[nH]c(SCc2cccnc2)n1,i,i,i,i,i
COc1cccc(CNc2ccc(F)c([N+](=O)[O-])c2)c1O,i,i,i,18.5*,i
Cc1ccc(N2CC(C(=O)Nc3c(C)n(C)n(-c4ccccc4)c3=O)CC2=O)cc1 (stereo unspecified),i,i,i,i,i
Cc1cc(-c2ccccc2)nc2cc(C(=O)N(Cc3ccccc3)Cc3ccccc3)nn12,-7.9*,i,i,i,i
CCOc1ccc(NC(=O)CCC(=O)NNC(=O)c2ccc(Br)o2)cc1,i,i,i,i,i
COc1ccc(-c2csc(NC(=O)C3CCCO3)n2)cc1 (stereo unspecified),-7.02*,i,i,i,i
O=[N+]([O-])c1c(Nc2ccccc2O)cc(Cl)c2nonc12,i,i,-11.8*,i,i
CC(C)NC(=O)c1ccc2c(=O)n(C3CCCC3)c(=S)[nH]c2c1,i,i,i,i,i
C=CCOc1c(Br)cc(/C=N/NC(N)=O)cc1OC,i,i,i,i,i
N#Cc1ccncc1S(=O)c1ccc(Cl)cc1 (stereo unspecified),i,i,i,i,i
CC(C)Cc1cc(C(=O)N2CCC(N3CCC(C(=O)NC4CC4)CC3)CC2)n[nH]1,i,i,i,i,i
N#Cc1cc(N)ccc1Sc1ccc(Cl)cc1,-6.97*,i,i,i,i
COc1ccc(/C=C2/C(=N)N3N=C(CC(=O)N4CCCC4)SC3=NC2=O)cc1,i,i,i,i,34.5*
CC(C)[C@H](NC(=O)OC(C)(C)C)C(=O)N/N=C/c1cccc2nccnc12,i,i,i,i,i
CCCOC(=O)/C(C(N)=NCc1ccccc1)=C(\O)OCCC,i,i,i,i,28.3*
CCN(CC(=O)Nc1ccc2c(c1)OCCO2)C(=O)CC(NC(C)=O)c1ccccc1 (stereo unspecified),i,i,-7.4*,i,i
CCCCC(=O)Nc1ccc2c(c1)nc(CCNC(=O)c1ccco1)n2C,i,i,i,i,i
Clc1ccc(-c2csc(N/N=C/c3cccnc3)n2)c(Cl)c1,i,i,i,i,i
Cc1ccc(NC(=O)C2CCC(CNC(=O)[C@@H]3Cc4ccccc4CN3)CC2)c(C)c1 (stereo partly specified),i,i,i,i,i
Cc1ccc(-n2cc(CN3CCCN(C=O)CC3)c(-c3ccc(F)cc3)n2)cc1,i,i,i,10.6*,i
SMILES,RGS4 act,RGS4 block,MrgX1 antag,MrgX1 allo act,MrgX1 agonist
O=C(CSc1nnc(CNC(=O)c2cccs2)o1)Nc1cccc(Cl)c1,i,i,i,i,i
CCOc1ccc(OCCC(=O)N(CCC(C)C)c2c(N)n(Cc3ccccc3)c(=O)[nH]c2=O)cc1,i,i,i,i,i
O=C(OCC(=O)N(CCc1ccccc1)Cc1ccccc1)c1ccccc1NCCO,-8.41*,i,i,i,i
Cc1ccc(Nc2ccc(NCc3ccccc3)nn2)cc1C,i,i,i,i,i
CCC1CCCCN1C(=O)CCS(=O)(=O)c1ccccc1 (stereo unspecified),i,i,i,i,i
C=CCc1cccc2cc(C(=O)Nc3ccc(CC(=O)O)cc3)c(=O)oc12,i,i,i,i,i
Oc1ccccc1/C=N/n1c(COc2ccccc2)n[nH]c1=S,i,i,i,6.61*,i
CCOC(=O)N1CCN(c2cc(=O)n(-c3ccc(Br)cc3)c(=O)[nH]2)CC1,i,i,i,i,i
C/C(=N\OCc1nc2ccccc2c(=O)n1/N=C/c1cc([N+](=O)[O-])ccc1O)c1ccccc1,i,i,i,7.34*,i
O=C(O)CCCCCCC1C(=O)NC(=O)N1CCC(O)C1CCCCC1 (stereo unspecified),i,i,i,i,30.9*
COc1ccc2nc(NC(=O)C3COc4ccccc4O3)sc2c1 (stereo unspecified),i,i,i,i,i
Cc1ccc(C)c(N2CCN(C(=O)Cn3c(=O)oc4cc(S(=O)(=O)N5CCCC5)ccc43)CC2)c1,i,i,i,i,i
Cc1cc(N2CCOCC2)n2nc(C)c(-c3ccc(Cl)cc3)c2n1,i,i,i,i,i
O=C(Nc1cccc(NC(=O)c2ccc(-c3ccc(Br)cc3)o2)c1)c1ccccc1,i,i,-4.62*,i,i
O=C(C1CCC(=O)N(C2CCCC2)C1)N1CCC(Oc2ccccc2Cl)CC1 (stereo unspecified),i,i,i,i,i
Cc1cc(NCc2ccccc2)n2ncc(-c3ccccc3)c2n1,-8.73*,i,i,i,i
CC(C)N=C1NN=C(c2ccc(Cl)c(Cl)c2)CS1,i,i,nt,nt,nt
Cc1cc(C)cc(OCC(=O)Nc2cccc(-c3nnc(-c4ccco4)o3)c2)c1,-7.57*,i,i,i,i
Cc1cccc2[nH]c(CCNC(=O)C3CCC(=O)N(CCc4cccc(F)c4)C3)nc12 (stereo unspecified),i,i,i,i,i
OCCC1CN(Cc2nc(-c3ccccc3)cs2)CCN1C1CCCC1 (stereo unspecified),-7.18*,i,i,i,i
CCOC(=O)c1c(NC(=S)Nc2ccccc2)sc2c1CCN(CCc1ccccc1)C2,nt,nt,-5.03*,i,i
Cc1ccc(C(=O)N2CCC(N3CCC(C(=O)N4CCOCC4)CC3)CC2)cc1C,i,i,i,i,i

# Bioassay records as filed in PubChem BioAssay.
